For experiment [1], the target named is T1, Melanocortin receptor 4 (Mus musculus, UniProt P56450). The experiment in a line: Inhibitory concentration towards melanocortin MC4 receptor by displacing radioligand [125I]NDP-MSH. The method, boiled down:
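Whole HEK-293 cells stably expressing the mouse MC4 receptor, plated at 0.3 × 10⁶ cells/well the day before. Cells washed, lysed in NaOH/Triton X-100, and counted by γ-counter. IC50 by nonlinear least-squares fit; duplicate wells, at least two independent experiments, mean ± SD.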

In experiment [2] the target is T1, Melanocortin receptor 4. The experiment in a line: Inhibitory concentration towards melanocortin MC4 receptor by displacing radioligand [125I]-hAGRP(87-132).
The target in another experiment is Melanocortin receptor 5 (Mus musculus, UniProt P41149). The experiment can be described thus: Effective concentration against mouse Melanocortin 5 receptor. The experiment is classed as functional. The method, boiled down:
(§1)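 HEK-293 cells stably expressing the mouse melanocortin receptor (G418 selection), transiently transfected with CRE/β-galactosidase reporter. EC50 by nonlinear least-squares fit; SEM from at least three independent experiments.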

Experiment [3] addresses Melanocyte-stimulating hormone receptor (Mus musculus, UniProt Q01727). The experiment in a line: Effective concentration against mouse Melanocortin 1 receptor. It counts as functional. The method in brief:
as §1

For experiment [4], the target named is T1, Melanocortin receptor 4. The experiment can be described thus: Effective concentration against mouse melanocortin MC4 receptor. It counts as functional. The method, boiled down: as §1
For a further experiment, the target named is Melanocortin receptor 3 (Mus musculus, UniProt P33033). The experiment can be described thus: Effective concentration against mouse Melanocortin 3 receptor. The experiment is classed as functional. As to conditions: for Kb: read-out: pA2 (converted). The method, boiled down: as §1

pEC50, pIC50: −log10 of the molar value. *1 amine or outer side, *2 acyl side, *3 side chain or, on linkers, in order; H or OH if unused. Where a SMILES comes first, the peptide text is derived from it. Bridges are numbered along the chain shown (N, C = ends). [ ]: non-standard residue; d: D form. The star is where a group is joined. X4 = O=C(C(=O)[*:2])[C@H](Cc1ccccc1)N[*:1]; X3 = NN[C@@H](Cc1ccc(O)cc1)C(=O)*; Dap = NC[C@H](N)C(=O)O

Melanocortin receptor 5, sequence (P41149 whole entry): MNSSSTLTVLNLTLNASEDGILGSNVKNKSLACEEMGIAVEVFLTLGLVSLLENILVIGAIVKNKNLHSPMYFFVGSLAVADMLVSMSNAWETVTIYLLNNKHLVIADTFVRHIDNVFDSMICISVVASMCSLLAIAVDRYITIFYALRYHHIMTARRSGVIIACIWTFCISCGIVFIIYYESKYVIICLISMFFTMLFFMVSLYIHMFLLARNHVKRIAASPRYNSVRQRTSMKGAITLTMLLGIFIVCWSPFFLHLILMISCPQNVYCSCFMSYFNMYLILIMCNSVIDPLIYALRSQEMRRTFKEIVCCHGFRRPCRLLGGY
Melanocortin receptor 3, sequence (P33033 whole entry): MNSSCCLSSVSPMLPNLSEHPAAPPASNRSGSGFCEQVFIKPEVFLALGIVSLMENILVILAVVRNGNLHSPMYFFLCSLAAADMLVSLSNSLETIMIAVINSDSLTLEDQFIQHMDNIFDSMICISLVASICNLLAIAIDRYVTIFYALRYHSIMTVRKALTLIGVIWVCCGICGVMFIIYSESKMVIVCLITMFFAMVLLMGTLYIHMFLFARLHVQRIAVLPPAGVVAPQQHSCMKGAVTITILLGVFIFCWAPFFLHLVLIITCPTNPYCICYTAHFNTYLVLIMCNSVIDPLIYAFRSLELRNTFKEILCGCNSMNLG
Melanocyte-stimulating hormone receptor, sequence (Q01727 whole entry): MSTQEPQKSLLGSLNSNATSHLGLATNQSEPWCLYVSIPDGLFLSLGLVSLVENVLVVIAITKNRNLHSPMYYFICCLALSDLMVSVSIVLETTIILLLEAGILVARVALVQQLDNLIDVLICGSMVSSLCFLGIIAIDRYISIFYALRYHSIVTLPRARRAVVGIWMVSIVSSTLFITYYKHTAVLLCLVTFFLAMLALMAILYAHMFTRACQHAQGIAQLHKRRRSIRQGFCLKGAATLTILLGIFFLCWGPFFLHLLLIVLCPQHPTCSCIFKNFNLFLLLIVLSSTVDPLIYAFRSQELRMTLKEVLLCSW
T1 sequence (P56450 whole entry): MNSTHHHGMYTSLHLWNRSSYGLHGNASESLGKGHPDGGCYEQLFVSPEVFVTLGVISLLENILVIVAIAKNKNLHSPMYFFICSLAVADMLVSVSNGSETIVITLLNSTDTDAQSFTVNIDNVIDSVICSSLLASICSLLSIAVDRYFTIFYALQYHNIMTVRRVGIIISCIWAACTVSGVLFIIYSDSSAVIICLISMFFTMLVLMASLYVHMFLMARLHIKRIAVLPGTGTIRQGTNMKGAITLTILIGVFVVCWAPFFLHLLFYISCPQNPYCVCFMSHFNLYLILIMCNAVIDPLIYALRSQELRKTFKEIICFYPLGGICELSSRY

As for `C[C@@H]1NC(=O)[C@H](CC(N)=O)NC(=O)[C@H](Cc2c[nH]c3ccccc23)NC(=O)[C@H](CCCNC(=N)N)NC(=O)[C@@H](Cc2ccccc2)NC(=O)[C@@H](NC(=O)[C@@H](N)Cc2ccc(O)cc2)CC(=O)NC[C@@H](C(=O)N[C@@H](Cc2ccc(O)cc2)C(N)=O)NC(=O)[C@H](Cc2ccccc2)NC1=O` (H-YD[dF]RWNAF[Dap]Y-NH2; lactam 2-9), the pIC50 on Melanocortin receptor 4 [1] is 5.17; on Melanocortin receptor 4 [2], 5.51.
`C[C@@H]1NC(=O)[C@H](CC(N)=O)NC(=O)[C@H](Cc2ccccc2)NC(=O)[C@H](CCCNC(=N)N)NC(=O)[C@H](Cc2c[nH]c3ccccc23)NC(=O)[C@@H](NC(=O)[C@@H](N)Cc2ccc(O)cc2)CC(=O)NC[C@@H](C(=O)N[C@@H](Cc2ccc(O)cc2)C(N)=O)NC(=O)[C@H](Cc2ccccc2)NC1=O` (H-YDWRFNAF[Dap]Y-NH2; lactam 2-9): the pIC50 on Melanocortin receptor 4 [1] was 4.99; at Melanocortin receptor 4 [2], 5.14.
As to `C[C@@H]1NC(=O)[C@H](CC(N)=O)NC(=O)[C@@H](Cc2ccccc2)NC(=O)[C@H](CCCNC(=N)N)NC(=O)[C@H](Cc2c[nH]c3ccccc23)NC(=O)[C@@H](NC(=O)[C@@H](N)Cc2ccc(O)cc2)CC(=O)NC[C@@H](C(=O)N[C@@H](Cc2ccc(O)cc2)C(N)=O)NC(=O)[C@H](Cc2ccccc2)NC1=O` (H-YDWR[dF]NAF[Dap]Y-NH2; lactam 2-9), the pEC50 on Melanocortin receptor 5 was 5.65; in experiment [3], 5.21; at Melanocortin receptor 4 [4] it was 4.80. This compound showed a negative-log IC50 (pIC50) on Melanocortin receptor 4 [2] of less than 5.00.
For the compound `C[C@@H]1NC(=O)[C@H](CC(N)=O)NC(=O)[C@H](Cc2ccccc2)NC(=O)[C@H](Cc2ccccc2)NC(=O)[C@H](CCCNC(=N)N)NC(=O)[C@@H](NC(=O)[C@@H](N)Cc2ccc(O)cc2)CC(=O)NC[C@@H](C(=O)N[C@@H](Cc2ccc(O)cc2)C(N)=O)NC(=O)[C@H](Cc2ccccc2)NC1=O`, the pIC50 was 5.32 on Melanocortin receptor 4 [1] and 5.49 at Melanocortin receptor 4 [2].
With `C[C@@H]1NC(=O)[C@H](CC(N)=O)NC(=O)[C@H](Cc2c[nH]c3ccccc23)NC(=O)[C@H](CCCNC(=N)N)NC(=O)[C@H](Cc2ccccc2)NC(=O)[C@@H](NC(=O)[C@@H](N)Cc2ccc(O)cc2)CC(=O)NC[C@@H](C(=O)N[C@@H](Cc2ccc(O)cc2)C(N)=O)NC(=O)[C@H](Cc2ccccc2)NC1=O` (H-YDFRWNAF[Dap]Y-NH2; lactam 2-9), the negative logarithm of the EC50 (pEC50) on Melanocortin receptor 5 was 5.41; in experiment [3], 4.71; at Melanocortin receptor 4 [4], 4.87. Also, the negative-log IC50 (pIC50) at Melanocortin receptor 4 [1] is 5.04; at Melanocortin receptor 4 [2] it was 5.39.
`C[C@@H]1NC(=O)[C@@H](CC(N)=O)NC(=O)[C@H](Cc2ccccc2)NC(=O)[C@@H](Cc2ccccc2)NC(=O)[C@H](CCCN=C(N)N)NC(=O)[C@@H](NC(=O)[C@@H](N)Cc2ccc(O)cc2)CC(=O)NC[C@@H](C(=O)N[C@@H](Cc2ccc(O)cc2)C(=O)O)NC(=O)[C@@H](Cc2ccccc2)NC1=O`: the Kb at Melanocortin receptor 3 was 2 µM.
Turning to `CNC(=O)C[C@@H]1NC(=O)[C@H](C)NC(=O)[C@H](C)NC(=O)[C@H](C)NC(=O)[C@@H](NC(=O)[C@H](Cc2ccc(O)cc2)NN)CC(=O)NC[C@@H](C(=O)N[C@@H](Cc2ccc(O)cc2)C(N)=O)NC(=O)C(=O)[C@H](Cc2ccccc2)NC(=O)[C@H](C)NC1=O` (X3-DAAAD(NHMe)A[X4][Dap]Y-NH2; lactam 1-8), the pEC50 on Melanocortin receptor 3 was less than 4.00.
Consider `CSCC[C@@H]1NC(=O)[C@H](C)NC(=O)[C@H]([C@@H](C)O)NC(=O)CNC(=O)[C@H](CC(C)C)NC(=O)[C@H](CCCCN)NC(=O)[C@H](CCCN=C(N)N)NC(=O)[C@@H]2CSSSSC[C@@H]3NC(=O)[C@@H]4CCCN4C(=O)[C@H](C(C)C)NC(=O)[C@H](CCC(N)=O)NC(=O)[C@H](CCC(N)=O)NC(=O)CNC(=O)[C@H](CC(C)C)NC(=O)[C@@H]4CSSSSC[C@H](NC(=O)[C@H]([C@@H](C)O)NC(=O)[C@H](C)NC(=O)[C@H](CSSSSC[C@@H](C(=O)N[C@@H](CO)C(=O)N[C@@H](CCCN=C(N)N)C(=O)N[C@H](C(=O)O)[C@@H](C)O)NC(=O)[C@@H]5CCCN5C(=O)[C@H](CC(N)=O)NC1=O)NC(=O)[C@@H]1CCCN1C(=O)[C@H](CC(=O)O)NC(=O)[C@H](CSSSSC[C@H](N)C(=O)N[C@@H](C(C)C)C(=O)N[C@@H](CCCN=C(N)N)C(=O)N[C@@H](CC(C)C)C(=O)N[C@@H](Cc1c[nH]cn1)C(=O)N[C@@H](CCC(=O)O)C(=O)N[C@@H](CO)C(=O)N4)NC3=O)C(=O)N[C@@H](Cc1ccc(O)cc1)C(=O)N[C@H]1CSSSSC[C@H](NC(=O)[C@H](Cc3ccccc3)NC(=O)[C@H](C)NC(=O)[C@H](CC(N)=O)NC(=O)[C@H](Cc3ccccc3)NC(=O)[C@H](Cc3ccccc3)NC(=O)[C@H](CCCN=C(N)N)NC1=O)C(=O)N[C@@H](Cc1ccc(O)cc1)C(=O)N2`, for which the Kb at Melanocortin receptor 3 was 0.00126 µM. In experiment [3], this compound showed a pEC50 of less than 4.00. The same compound showed a negative-log IC50 (pIC50) at Melanocortin receptor 4 [2] of 8.26.
As to `C[C@@H]1NC(=O)[C@H](CC(N)=O)NC(=O)[C@H](Cc2ccccc2)NC(=O)[C@H](Cc2ccccc2)NC(=O)[C@H](CCCNC(=N)N)NC(=O)[C@H](Cc2c[nH]cn2)NC(=O)[C@@H](NC(=O)[C@@H](N)Cc2ccc(O)cc2)CC(=O)NC[C@@H](C(=O)N[C@@H](Cc2ccc(O)cc2)C(N)=O)NC(=O)[C@H](Cc2ccccc2)NC1=O` (H-YDHRFFNAF[Dap]Y-NH2; lactam 2-10), the negative-log EC50 (pEC50) on Melanocortin receptor 5 was less than 4.00; in experiment [3], 4.88; at Melanocortin receptor 4 [4], less than 4.00.

Source of the values: ChEMBL document CHEMBL1137089, “Identification of putative agouti-related protein(87-132)-melanocortin-4 receptor interactions by homology molecular modeling and validation using chimeric peptide ligands” (J Med Chem, 2004).
